Source: ChEMBL document CHEMBL5096213 (Bioorg Med Chem, 2022)
In brackets after ≈: the same amount, converted by molar mass.

Each molecule was assayed on Mycobacterium tuberculosis variant bovis (assay: Antimycobacterial activity against Mycobacterium bovis BCG Pasteur ATCC35734 assessed as inhibition of bacterial growth incubated for 5 days by broth microdilution method). Conditions: BCG Pasteur ATCC35734, 120 h, time 5 day.
Type: functional
Summary of the method: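 M. bovis BCG Pasteur grown to mid-log (OD600 0.4–0.6), seeded at OD600 0.05 into 2-fold serial compound dilutions in complete Middlebrook 7H9, neutral pH. Incubation 5 days, 37 °C, shaking 90 rpm, humidified. […] At least two experiments, means reported.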

Compound	MIC50 [µM]
Cc1cnc(C(=O)O)cn1	3200 (≈ 442 µg/mL)
O=C(O)c1cnc(Cl)cn1	1700 (≈ 270 µg/mL)
O=C(O)c1cnc2ccccc2n1	700 (≈ 122 µg/mL)
NC(=S)c1cnccn1	2700 (≈ 376 µg/mL)
O=C(O)c1cncnc1	> 5000
CC(=O)c1cnccn1	> 5000
O=C(O)c1ccnnc1	> 4000
O=C(O)c1cccnn1	> 5000
CCCC(=O)Nc1cnc(C(=O)O)c(N)n1	> 4000
CCCNc1cnc(C(=O)O)cn1	1400 (≈ 254 µg/mL)
O=C(O)c1cnc(O)cn1	> 3000
O=C(O)c1nccnc1N1CCSCC1	> 5000
CC(C)(C)Nc1nccnc1C(=O)O	400 (≈ 78.1 µg/mL)
O=C(O)c1nccnc1Br	> 4000
CCCNc1nccnc1C(=O)O	200 (≈ 36.2 µg/mL)
CC(C)CNc1cnc(C(=O)[O-])cn1.[Na+]	400
CC(C)Nc1nccnc1C(=O)O	20 (≈ 3.62 µg/mL)
O=C(O)c1nccnc1Nc1ccccc1	400 (≈ 86.1 µg/mL)
CC(=O)Nc1cnc(C(=O)O)c(N)n1	> 4000
Cc1nccnc1C(=O)O	3500 (≈ 483 µg/mL)
CCCCNc1nccnc1C(=O)O	600 (≈ 117 µg/mL)
CC(C)CN(C)c1cnc(C(=O)O)c(N)n1	700 (≈ 157 µg/mL)
CCN(CC)c1nccnc1C(=O)O	3600 (≈ 703 µg/mL)
COc1nccnc1C(=O)O	2700 (≈ 416 µg/mL)
CCC(=O)Nc1cnc(C(=O)O)cn1	3500 (≈ 683 µg/mL)
CNc1nccnc1C(=O)O	700 (≈ 107 µg/mL)

Compound	MIC50 [µM]
O=C(O)c1cnc(NC2CCC2)cn1	> 2500
CCCCN(C)c1nccnc1C(=O)O	2300 (≈ 481 µg/mL)
O=C(O)c1nccnc1-c1ccccc1	1500 (≈ 300 µg/mL)
NS(=O)(=O)c1cnccn1	> 4000
CCCCN(C)c1cnc(C(=O)O)c(N)n1	200 (≈ 44.9 µg/mL)
CC(C)CNc1cncc(C(=O)[O-])n1.[Na+]	> 2500
Cc1cccc(-c2nccnc2C(=O)O)c1	800 (≈ 171 µg/mL)
O=C(O)c1nccnc1N1CCCCC1	> 2500
Cc1ccccc1-c1nccnc1C(=O)O	> 5000
CCNc1nccnc1C(=O)[O-].[Na+]	400
CCC(=O)Nc1cncc(C(=O)O)n1	200 (≈ 39 µg/mL)
O=C(O)c1nccnc1NCc1ccccc1	200 (≈ 45.8 µg/mL)
CC(C)C(=O)Nc1cnc(C(=O)O)c(N)n1	> 4000
O=C(O)c1nccnc1Cl	1800 (≈ 285 µg/mL)
O=C(O)c1ncccn1	> 4000
CC(C)Nc1cnc(C(=O)O)c(N)n1	1200 (≈ 235 µg/mL)
O=C(O)c1cncc(-c2ccccc2)n1	1700 (≈ 340 µg/mL)
c1cnc(-c2nnn[nH]2)cn1	> 4000
CCNc1cnc(C(=O)[O-])cn1.[Na+]	1800
CC(C)CN(C)c1nccnc1C(=O)O	3500 (≈ 732 µg/mL)
Nc1cnc(C(=O)O)cn1	800 (≈ 111 µg/mL)
CN(Cc1ccccc1)c1nccnc1C(=O)O	700 (≈ 170 µg/mL)
COc1cnc(C(=O)O)cn1	3500 (≈ 539 µg/mL)
O=C(O)c1cnc(Br)cn1	2500 (≈ 507 µg/mL)
O=C(O)c1nccnc1N1CCC2(CC1)CC2	> 2500
O=C(O)c1nccnc1N1CCOCC1	> 5000

Compound	MIC50 [µM]
O=C(O)c1cncc(O)n1	> 2400
O=C(O)c1cncc(Br)n1	3000 (≈ 609 µg/mL)
Nc1cncc(C(=O)O)n1	2600 (≈ 362 µg/mL)
O=C(O)c1nccnc1NC1CCCC1	400 (≈ 82.9 µg/mL)
O=C(O)c1ccncn1	2000 (≈ 248 µg/mL)
CC(C)CNc1nccnc1C(=O)[O-].[Na+]	200
O=C(O)c1cncc(Cl)n1	1000 (≈ 159 µg/mL)
CCNc1cncc(C(=O)[O-])n1.[Na+]	> 2500
CCC(=O)Nc1nccnc1C(=O)O	1500 (≈ 293 µg/mL)
O=C(O)c1nccnc1NC1CCC1	400 (≈ 77.3 µg/mL)
O=C(O)c1cncc(NC2CCC2)n1	> 2500
CC(=O)NS(=O)(=O)c1cnccn1	> 4000
Nc1nccnc1C(=O)O	800 (≈ 111 µg/mL)
Cc1ccc(-c2nccnc2C(=O)O)cc1	1000 (≈ 214 µg/mL)
O=C(O)c1cnc(-c2ccccc2)cn1	> 4000
O=C(O)c1nccnc1O	> 4000
COc1cncc(C(=O)O)n1	2000 (≈ 308 µg/mL)
Cc1cncc(C(=O)O)n1	2400 (≈ 332 µg/mL)
O=C(O)c1nccnc1N1CCCC1	4700 (≈ 908 µg/mL)
O=C(O)c1ccccn1 [2-PICOLINIC ACID]	700 (≈ 86.2 µg/mL)
O=C(O)c1ccccc1 [BENZOIC ACID]	2200 (≈ 269 µg/mL)
O=C(O)c1ccncc1 [ISONICOTINIC ACID]	2700 (≈ 332 µg/mL)
O=C(O)c1cccnc1 [NIACIN]	900 (≈ 111 µg/mL)
O=C(O)c1cnccn1 [PYRAZINOIC ACID]	1000 (≈ 124 µg/mL)

Each molecule was assayed on Mycobacterium tuberculosis variant bovis (assay: Potency index, ratio of pyrazinoic-acid MIC50 to test compound MIC50 for antimycobacterial activity against Mycobacterium bovis BCG Pasteur ATCC35734 assessed as inhibition of bacterial growth incubated for 5 days by broth microdilution method). Conditions: time 5 day.
Type: functional

Compound	Ratio
CC(C)CNc1cnc(C(=O)[O-])cn1.[Na+]	2.5
CC(C)CNc1cncc(C(=O)[O-])n1.[Na+]	2.5
CCNc1nccnc1C(=O)[O-].[Na+]	2.5
CCC(=O)Nc1cncc(C(=O)O)n1	5
CCNc1cnc(C(=O)[O-])cn1.[Na+]	2.5
CC(C)CNc1nccnc1C(=O)[O-].[Na+]	2.5
CCNc1cncc(C(=O)[O-])n1.[Na+]	2.5
